Measles CPE = protection of cells from measles virus; 1.5% of 140,000 active; protection (pct of control), % at 4 µM; Measles virus-infected cells, CPE protection, absorbance; in the data active = protection mostly above about 24%, no sharp cut-off; inactive = mostly below about 26%
IL1B cytotox = toxic to HUVEC cells under IL-1B stimulation | cell count reduction, % at 2 µM | HUVEC cell count loss, Hoechst imaging, IL-1B stimulated | 0.41% of 94,000 active;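 active = cell count reduction more than 3 SD above the screen-wide mean, cut at about 70% in these data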
IL1B NFkB pot = enhances IL-1B driven NFkB nuclear translocation | HUVEC IL-1B NFkB p65 nuclear translocation imaging | activation, % at 2 µM | 0.3% of 94,000 active | AID 819;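 active = activation above 40%, about the mean plus 3 SD, also judged a hit on visual image review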;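 note: percent activation is computed from the nuclear over cytoplasmic p65 intensity ratio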
FAK blocker = blocks human focal adhesion kinase activity; Q05397; biochemical FAK kinase activity assay; inhibition, %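 (tested at 7 µM)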; 0.84% of 97,000 active; AID 727; in the data active = inhibition above about 19%
Rev-RRE block = HIV Rev-RRE protein-RNA interaction inhibition; 0.79% of 97,000 active; Rev peptide-RRE RNA binding, FRET; inhibition, % at 8 µM; AID 704; P05866;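 active = inhibition above the screen-wide mean plus 3 SD, cut at about 35% in these data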
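Test system – labelled RRE RNA duplex and labelled Rev peptide · Reagent – labelled Rev peptide · Doses – one concentration, 8 µM nominal · Incubation – 5 + 15 min at 25 °C · Signal – FRET fluorescence readout · Read-out basis – % inhibition of FRET ratio versus controls · Control set – DMSO wells as 0% and neomycin B wells as 100% inhibition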
NFkB transloc inh = blocks IL-1B driven NFkB nuclear translocation in HUVEC cells | AID 796 | inhibition, % at 2 µM | HUVEC IL-1B NFkB p65 nuclear translocation imaging | 0.43% of 94,000 active;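 active = inhibition above about 30% together with a positive call from visual inspection of the well image, limit read from the data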;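 note: nuclear over cytoplasmic p65 intensity ratio measured by imaging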
A number is an active result; [ ] = dose if it differs, or a comment. Hits are enriched below; roughly 3.3% of the tested compounds scored in any of these assays.

`Cc1ccc(S(=O)(=O)N2CCSC2C(=O)O)cc1` (stereo not given) gave Measles CPE inactive, IL1B cytotox 75, IL1B NFkB pot inactive, FAK blocker inactive, Rev-RRE block inactive and NFkB transloc inh inactive.
For Clc1ccccc1OCc1nc(-c2ccccn2)no1 the results were Measles CPE inactive, IL1B cytotox inactive, IL1B NFkB pot inactive, FAK blocker inactive, Rev-RRE block inactive and NFkB transloc inh inactive.
CN(NC1CC(=O)N(c2ccccc2)C1=O)c1ccccc1 (stereo not given) was read as Measles CPE inactive.
`Cc1ccc(NC(=O)COC(=O)Cn2nc(C)c([N+](=O)[O-])c2C)c([N+](=O)[O-])c1` gave Measles CPE 39.7.
Screening O=C(c1nc2n(n1)C(c1ccc(Cl)cc1)C=C(c1ccccc1)N2)N1CCOCC1 (stereo not given) returned Measles CPE inactive, IL1B cytotox inactive, IL1B NFkB pot inactive, FAK blocker inactive, Rev-RRE block 118[fluorescence artefact?] and NFkB transloc inh inactive.
`COc1ccc(C2C3=C(CCCC3=O)Nc3nc(SCc4ccccc4)nn32)cc1OC` (stereo not given) gave Measles CPE inactive, IL1B cytotox inactive, IL1B NFkB pot inactive, FAK blocker inactive, Rev-RRE block inactive and NFkB transloc inh inactive.
Screening N#Cc1cc(C(=O)c2cc(Cl)ccc2O)cn(-c2ccccc2)c1=O returned Measles CPE inactive.
For CCN1CCc2nc(NC(=O)c3ccccc3)sc2C1 the results were Measles CPE inactive, IL1B cytotox inactive, IL1B NFkB pot inactive, FAK blocker inactive, Rev-RRE block inactive and NFkB transloc inh inactive.
Screening O=S(=O)(Nc1nc2ccccc2nc1Nc1cccc(S(=O)(=O)N2CCCCC2)c1)c1ccccc1 returned Measles CPE inactive.
O=S(=O)(NC1CC1)c1ccc(S(=O)(=O)N2CCc3ccccc32)cc1 was read as Measles CPE 44, IL1B cytotox inactive, IL1B NFkB pot inactive, FAK blocker inactive, Rev-RRE block inactive and NFkB transloc inh inactive.
`O=C1N/C(=C/c2ccc(N3CCCC3)cc2)C(=O)N1c1ccccc1` gave Measles CPE inactive.
Screening O=C(O)C(=O)/C(=C\c1ccccc1)c1ccc2ccccc2n1 returned Measles CPE inactive, IL1B cytotox inactive, IL1B NFkB pot inactive, FAK blocker inactive, Rev-RRE block 77.7 and NFkB transloc inh inactive.
`Cn1c(=O)n(C)c2cc(/C=C3/SC(=O)N(CC(=O)N4CCOCC4)C3=O)ccc21` gave Measles CPE inactive.
`CN1CC=C2C(C#N)=C(N)C(C#N)(C#N)C(CCc3ccccc3)C2C1` (stereo not given) gave Measles CPE inactive.
For N#C/C(=N\Nc1ccccc1Cl)C(=O)c1ccccc1 the results were Measles CPE inactive, IL1B cytotox inactive, IL1B NFkB pot inactive, FAK blocker inactive, Rev-RRE block inactive and NFkB transloc inh inactive.
Screening CCCn1c(NCc2ccccn2)nc2ccccc21 returned Measles CPE inactive, IL1B cytotox 92, IL1B NFkB pot inactive, FAK blocker inactive, Rev-RRE block inactive and NFkB transloc inh 96.
For C=CCn1c(=O)/c(=C2/SC(C)=C(C)N2CC)s/c1=C1/C(=O)N(C)C(=S)N1c1ccccc1 the results were IL1B cytotox inactive, IL1B NFkB pot inactive, FAK blocker inactive, Rev-RRE block inactive and NFkB transloc inh inactive.
Cn1c(COc2ccc3ccccc3c2)nnc1SCC(=O)OC1CCCCC1 was read as Measles CPE inactive, IL1B cytotox inactive, IL1B NFkB pot 41, FAK blocker inactive, Rev-RRE block inactive and NFkB transloc inh inactive.
Screening Cc1ccc(O)c(C(=O)c2cc(C#N)c(=O)n(CC3CCCO3)c2)c1 (stereo not given) returned Measles CPE inactive, IL1B cytotox inactive, IL1B NFkB pot inactive, FAK blocker inactive, Rev-RRE block inactive and NFkB transloc inh inactive.
For CCN(CC)c1ccc2c(c1)OC(N)=C(C#N)C2c1cccnc1 (stereo not given) the results were Measles CPE inactive, IL1B cytotox inactive, IL1B NFkB pot inactive, FAK blocker inactive, Rev-RRE block 121[fluorescence artefact?] and NFkB transloc inh inactive.
`COC(=O)[C@@]1(Cc2ccc(F)cc2)[C@H]2c3cc(C(=O)N(C)C)n(C[C@H](O)CO)c3C[C@H]2CN1C(=O)c1ccccc1` gave Measles CPE inactive.
`CN1CCN(S(=O)(=O)c2ccc3[nH]c(=O)oc3c2)CC1` gave Measles CPE 40.
`O=[N+]([O-])c1ccccc1/C=N/n1c(-c2cccnc2)n[nH]c1=S` gave Measles CPE inactive.
For CSc1ccc(/C=N/NC(=O)COc2ccc(Br)cc2Cl)cc1 the results were Measles CPE inactive.
For CCC(C)NC(=O)CSc1nnc(-c2cc(-c3ccc(C)cc3)nc3ccccc23)n1N (stereo not given) the results were Measles CPE inactive, IL1B cytotox inactive, IL1B NFkB pot 73, FAK blocker inactive, Rev-RRE block inactive and NFkB transloc inh inactive.
`O=C(NC1CCCCC1)N1CCC(n2cnc3ccccc32)CC1` gave Measles CPE 76, IL1B cytotox inactive, IL1B NFkB pot inactive, FAK blocker inactive, Rev-RRE block inactive and NFkB transloc inh inactive.
Screening O=C(NC(Cc1c[nH]c2ccccc12)C(=O)OCC(=O)c1cccc2ccccc12)c1cccs1 (stereo not given) returned Measles CPE inactive.
For O=C(NC(=S)Nc1cc(C(F)(F)F)ccc1Cl)c1ccccc1 the results were Measles CPE inactive, IL1B cytotox inactive, IL1B NFkB pot inactive, FAK blocker inactive, Rev-RRE block inactive and NFkB transloc inh 78.9.
For CCOC(=O)C(=CNc1ccc(C)cc1C)C(=O)OCC the results were Measles CPE 37, IL1B cytotox inactive, IL1B NFkB pot inactive, FAK blocker inactive, Rev-RRE block inactive and NFkB transloc inh inactive.
For CCCn1c(=O)c(C(=O)NCc2ccccn2)c(O)c2ccccc21 the results were Measles CPE inactive, IL1B cytotox 85, IL1B NFkB pot inactive, FAK blocker inactive, Rev-RRE block inactive and NFkB transloc inh inactive.
`COC(=O)C1=NN(c2ccccc2)C2(S1)SC(C(C)=O)=C(C)N2c1ccccc1` (stereo not given) gave Measles CPE inactive, IL1B cytotox inactive, IL1B NFkB pot inactive, FAK blocker inactive, Rev-RRE block inactive and NFkB transloc inh inactive.
Cc1cc2oc(C(=O)Nc3ccc(S(=O)(=O)N4CCCC(C)C4)cc3)cc(=O)c2cc1Cl (stereo not given) was read as Measles CPE inactive.
`FC(F)(F)c1cccc(N2CCc3cn[nH]c32)c1` gave Measles CPE 39, IL1B cytotox inactive, IL1B NFkB pot inactive, FAK blocker inactive, Rev-RRE block inactive and NFkB transloc inh inactive.
CCOC(=O)c1ccc(Nc2nc(C(=O)OCC)nc3ccccc23)cc1 was read as Measles CPE inactive, IL1B cytotox 84, IL1B NFkB pot inactive, FAK blocker inactive, Rev-RRE block inactive and NFkB transloc inh inactive.
`O=C(NCC1CCCO1)C(c1cccs1)N(C(=O)c1ccc(-c2ccccc2)[nH]1)C1CCCC1` (stereo not given) gave Measles CPE 51.
`COc1ccc(C(=O)c2sc3nc(-c4ccc(OC)cc4)ccc3c2N)cc1` gave Measles CPE inactive.
CC1CCN(c2c(NCc3ccc(C(=O)NCc4ccco4)cc3)c(=O)c2=O)CC1 was read as Measles CPE inactive.
For COc1ccc(C2C3=C(CCCC3=O)Nc3nc(SCc4ccc(C(=O)O)cc4)nn32)cc1OC (stereo not given) the results were Measles CPE 31, IL1B cytotox inactive, IL1B NFkB pot inactive, FAK blocker inactive, Rev-RRE block inactive and NFkB transloc inh inactive.
`CCOC(=O)/C=C/C(=O)Nc1nccs1` gave Measles CPE inactive.
Cc1nn(C)c(C)c1NC(=O)CSc1nc(Cc2ccccc2)nc2c1cnn2-c1ccccc1 was read as IL1B cytotox inactive, IL1B NFkB pot inactive, FAK blocker inactive, Rev-RRE block inactive and NFkB transloc inh inactive.

Bioassay records from PubChem BioAssay.
